Measured values reported in ChEMBL document CHEMBL1145867, “Muraymycins, novel peptidoglycan biosynthesis inhibitors: synthesis and SAR of their analogues” (2003).
In brackets after ≈: the same amount, converted by molar mass. Activity calls are given as the source filed them. The rule behind the calls is not given here.

What was measured:
Staphylococcus sp. [1] = test: In vitro antimicrobial activity against CNS GC 4538 at 10.7 ug/ml soluble peptidoglycan; format: functional
Enterococcus faecalis [2] = test: In vitro antimicrobial activity against Enterococcus faecalis GC 842 at 10.7 ug/ml soluble peptidoglycan; format: functional
Staphylococcus aureus [3] = test: In vitro antimicrobial activity against Staphylococcus aureus GC 4536 at 10.7 ug/mL soluble peptidoglycan; format: functional
Staphylococcus aureus [4] = test: In vitro antimicrobial activity against Staphylococcus aureus GC 2216 at 10.7 ug/ml soluble peptidoglycan; format: functional
Staphylococcus aureus [5] = test: In vitro antimicrobial activity against Staphylococcus aureus GC 1131 at 10.7 ug/ml soluble peptidoglycan; format: functional
Staphylococcus sp. [6] = test: In vitro antimicrobial activity against CNS GC 4547 at 10.7 ug/ml soluble peptidoglycan; format: functional
Candida albicans [7] = test: In vitro antimicrobial activity against Candida albicans […] at 32 ug/ml soluble peptidoglycan; format: functional
Bacteria [8] = test: In vitro antimicrobial activity against gram-negative organisms (10)
Enterococcus faecalis [9] = test: In vitro antimicrobial activity against Enterococcus faecalis GC 4555 at 10.7 ug/ml soluble peptidoglycan; format: functional
Enterococcus faecalis [10] = test: In vitro antimicrobial activity 10.7 ug/ml soluble peptidoglycan; format: functional
Staphylococcus sp. [11] = test: In vitro antimicrobial activity against Coagulase-negative staphylococcus GC 4538 at 10.7 ug/ml soluble peptidoglycan; format: functional
[12] = The inhibitory activity of compound against MraY or MurG at 50 ug/mL; Inhibit
Staphylococcus sp. [13] = test: In vitro antimicrobial activity against CNS GC 4547 at 10.7 ug/mL soluble peptidoglycan; format: functional
[14] = The inhibitory activity of compound against MraY or MurG at 100 ug/mL; Inhibit
Staphylococcus aureus [15] = test: In vitro antimicrobial activity against Staphylococcus aureus GC 4536 at 10.7 ug/ml soluble peptidoglycan; format: functional
Enterococcus faecalis [16] = test: In vitro antimicrobial activity against Enterococcus faecalis GC 2242 at 10.7 ug/ml soluble peptidoglycan; format: functional
[17] = The inhibitory activity of compound against MraY or MurG at 6.25 ug/mL; No Inhibition
[18] = The inhibitory activity of compound against MraY or MurG at 25 ug/mL; No Inhibition
Candida albicans [19] = test: In vitro antimicrobial activity against Candida albicans […] at 10.7 ug/ml soluble peptidoglycan; format: functional
[20] = The inhibitory activity of compound against MraY or MurG at 12.5 ug/mL; No Inhibition
Bacteria [21] = test: In vitro antimicrobial activity against gram-negative organisms (10); format: functional
Procedure, shortened: (§1)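 Broth microdilution per NCCLS guidance. Serial dilutions of each agent in microtiter plates are inoculated with each organism to 10⁵ CFU/mL and incubated 18–22 h at 35 C in ambient air. MIC is the lowest concentration giving complete growth inhibition, judged by the unaided eye.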

Staphylococcus sp. [22] = test: In vitro antimicrobial activity against CNS GC 4547; format: functional; procedure, shortened: as §1
Staphylococcus sp. [23] = test: In vitro antimicrobial activity against Coagulase-negative staphylococcus GC 4538; format: functional; procedure, shortened: as §1
Enterococcus faecalis [24] = test: In vitro antimicrobial activity against Enterococcus faecalis GC 842; format: functional; procedure, shortened: as §1
Staphylococcus sp. [25] = test: In vitro antimicrobial activity against CNS GC 4538; format: functional; procedure, shortened: as §1
Enterococcus faecalis [26] = test: In vitro antimicrobial activity against Enterococcus faecalis GC 4555; format: functional; procedure, shortened: as §1
Staphylococcus aureus [27] = test: In vitro antimicrobial activity against Staphylococcus aureus GC 4536; format: functional; procedure, shortened: as §1
Staphylococcus aureus [28] = test: In vitro antimicrobial activity against Staphylococcus aureus GC 2216; format: functional; procedure, shortened: as §1
Staphylococcus aureus [29] = test: In vitro antimicrobial activity against Staphylococcus aureus GC 1131; format: functional; procedure, shortened: as §1
Enterococcus faecalis [30] = test: In vitro antimicrobial activity against Enterococcus faecalis GC 2242; format: functional; procedure, shortened: as §1
Staphylococcus aureus [31] = test: In vitro antimicrobial activity against Staphylococcu aureus GC 2216; format: functional; procedure, shortened: as §1
Escherichia coli [32] = test: In vitro antimicrobial activity against Escherichia coli GC 4559; format: functional; procedure, shortened: as §1
Serratia marcescens [33] = test: In vitro antimicrobial activity against In vitro antimicrobial activity against Serratia marcescens GC 4077
Escherichia coli [34] = test: In vitro antimicrobial activity against Escherichia coli GC 4560; format: functional; procedure, shortened: as §1
Pseudomonas aeruginosa [35] = test: In vitro antimicrobial activity against Pseudomonas aeruginosa GC 4532; format: functional; procedure, shortened: as §1
Staphylococcus aureus [36] = test: In vitro antimicrobial activity against Staphylococcu aureus GC 4536; format: functional; procedure, shortened: as §1
Enterobacter cloacae = test: In vitro antimicrobial activity against Enterobacter cloacae GC 3783; format: functional; procedure, shortened: as §1
Candida albicans [37] = test: In vitro antimicrobial activity against Candida albicans GC 3066; format: functional; procedure, shortened: as §1
Enterococcus sp. = test: In vitro antimicrobial activity against Enterococci; format: functional; procedure, shortened: as §1
Pseudomonas aeruginosa [38] = test: In vitro antimicrobial activity against Pseudomonas aeruginosa GC 2214; format: functional; procedure, shortened: as §1
Escherichia coli [39] = test: In vitro antimicrobial activity against Escherichia coli GC 2214; format: functional; procedure, shortened: as §1
Serratia marcescens [40] = test: In vitro antimicrobial activity against Serratia marcescens GC 4077; format: functional; procedure, shortened: as §1
Staphylococcus aureus [41] = test: In vitro antimicrobial activity against Staphylococcu aureus GC 1131; format: functional
Procedure, shortened: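 Broth dilution per NCCLS recommendations. Serial dilutions in microtiter plates inoculated to 10⁵ CFU/mL, then incubated 18–22 h at 35 C in ambient air. MIC taken as the lowest concentration giving complete growth inhibition by unaided eye.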

Staphylococcus sp. [42] = test: In vitro antimicrobial activity against Staphylococci; format: functional, staphyl ococcus species; procedure, shortened: as §1
Escherichia coli [43] = test: In vitro antimicrobial activity against Escherichia coli GC 3226; format: functional; procedure, shortened: as §1
Klebsiella pneumoniae = test: In vitro antimicrobial activity against Klebsiella pneumoniae GC 4534; format: functional; procedure, shortened: as §1
[44] = Staphylococcus sp., read-out: MIC

## COc1ccc(Cn2c(=O)ccn([C@@H]3OC([C@@H](O)[C@H](NCCCNC(=O)[C@H](NC(=O)OCc4ccccc4)C(O)C(C)C)C(=O)OC(C)(C)C)[C@@H](O[Si](C)(C)C(C)(C)C)[C@H]3O[Si](C)(C)C(C)(C)C)c2=O)cc1 (stereo not given in full)
Staphylococcus sp. [1]
  MIC: 128 µg/mL (≈ 123 µM)
Enterococcus faecalis [2]
  MIC: 64 µg/mL (≈ 61.4 µM)
Staphylococcus aureus [3]
  MIC: 128 µg/mL (≈ 123 µM)
Staphylococcus aureus [4]
  MIC: 128 µg/mL (≈ 123 µM)
Staphylococcus aureus [5]
  MIC: 128 µg/mL (≈ 123 µM)
Staphylococcus sp. [6]
  MIC: 128 µg/mL (≈ 123 µM)
Candida albicans [7]
  MIC: 32 µg/mL (≈ 30.7 µM)
Bacteria [8]
  MIC: 64 µg/mL (≈ 61.4 µM)
Enterococcus faecalis [9]
  MIC: 64 µg/mL (≈ 61.4 µM)
Enterococcus faecalis [10]
  MIC: 64 µg/mL (≈ 61.4 µM)
Staphylococcus sp. [11]
  MIC: 128 µg/mL (≈ 123 µM)

## COc1ccc(Cn2c(=O)ccn([C@@H]3OC([C@@H](O)[C@H](NCCCNC(=O)[C@H](N)C(O)C(C)C)C(=O)OC(C)(C)C)[C@@H](O[Si](C)(C)C(C)(C)C)[C@H]3O[Si](C)(C)C(C)(C)C)c2=O)cc1 (stereo not given in full)
Staphylococcus sp. [1]
  MIC: 128 µg/mL (≈ 141 µM)
[12]
  Inhibitory activity: Inhibit
Enterococcus faecalis [2]
  MIC: > 128 µg/mL
Staphylococcus sp. [13]
  MIC: 8 µg/mL (≈ 8.81 µM)
[14]
  Inhibitory activity: Inhibit
Staphylococcus aureus [4]
  MIC: 128 µg/mL (≈ 141 µM)
Staphylococcus aureus [15]
  MIC: 128 µg/mL (≈ 141 µM)
Staphylococcus aureus [5]
  MIC: 128 µg/mL (≈ 141 µM)
Enterococcus faecalis [16]
  MIC: 128 µg/mL (≈ 141 µM)
[17]
  Inhibitory activity: inactive
Bacteria [8]
  MIC: > 128 µg/mL
Enterococcus faecalis [9]
  MIC: 128 µg/mL (≈ 141 µM)
[18]
  Inhibitory activity: inactive
Candida albicans [19]
  MIC: 128 µg/mL (≈ 141 µM)
[20]
  Inhibitory activity: inactive
Staphylococcus sp. [11]
  MIC: 128 µg/mL (≈ 141 µM)

## COC1C(O)[C@@H](OC(C(NCCCNC(=O)[C@H](NC(=O)[C@@H](NC(=O)N[C@H](C(=O)O)C(C)C)C2CCN=C(N)N2)C(OC(=O)CCCCCCCCCCCN(O)C(=N)N)C(C)C)C(=O)O)[C@H]2O[C@@H](n3ccc(=O)[nH]c3=O)[C@H](O)[C@@H]2O)O[C@H]1CN (stereo not given in full)
Bacteria [21]
  MIC: 8 µg/mL (≈ 6.66 µM)
Staphylococcus sp. [22]
  MIC: 8 µg/mL (≈ 6.66 µM)
Staphylococcus sp. [23]
  MIC: 2 µg/mL (≈ 1.66 µM)
Enterococcus faecalis [24]
  MIC: 4 µg/mL (≈ 3.33 µM)
Staphylococcus sp. [25]; [44]
  MIC: 1 µg/mL (≈ 0.832 µM)
Enterococcus faecalis [26]
  MIC: 16 µg/mL (≈ 13.3 µM)
Staphylococcus aureus [27]
  MIC: 4 µg/mL (≈ 3.33 µM)
Staphylococcus aureus [28]
  MIC: 8 µg/mL (≈ 6.66 µM)
Staphylococcus aureus [29]
  MIC: 4 µg/mL (≈ 3.33 µM)
Enterococcus faecalis [30]
  MIC: 32 µg/mL (≈ 26.6 µM)

## COc1ccc(Cn2c(=O)ccn([C@@H]3OC([C@H](O)[C@H](NCCCNC(=O)[C@@H](C)N)C(=O)OC(C)(C)C)[C@@H](O[Si](C)(C)C(C)(C)C)[C@H]3O[Si](C)(C)C(C)(C)C)c2=O)cc1 (stereo not given in full)
Staphylococcus aureus [31]
  MIC: 8 µg/mL (≈ 9.41 µM)
[12]
  Inhibitory activity: Inhibit
Escherichia coli [32]
  MIC: 128 µg/mL (≈ 151 µM)
Bacteria [21]
  MIC: 64 µg/mL (≈ 75.3 µM)
Serratia marcescens [33]
  MIC: 128 µg/mL (≈ 151 µM)
Staphylococcus sp. [22]
  MIC: 4 µg/mL (≈ 4.7 µM)
Enterococcus faecalis [24]
  MIC: 4 µg/mL (≈ 4.7 µM)
[14]
  Inhibitory activity: Inhibit
Staphylococcus sp. [25]
  MIC: 8 µg/mL (≈ 9.41 µM)
Staphylococcus sp. [25]; [44]
  MIC: 4 µg/mL (≈ 4.7 µM)
Escherichia coli [34]
  MIC: 128 µg/mL (≈ 151 µM)
Pseudomonas aeruginosa [35]
  MIC: 128 µg/mL (≈ 151 µM)
Enterococcus faecalis [26]
  MIC: 8 µg/mL (≈ 9.41 µM)
[17]
  Inhibitory activity: inactive
Staphylococcus aureus [36]
  MIC: 4 µg/mL (≈ 4.7 µM)
Enterococcus faecalis [30]
  MIC: 4 µg/mL (≈ 4.7 µM)
Enterobacter cloacae
  MIC: 128 µg/mL (≈ 151 µM)
Candida albicans [37]
  MIC: 128 µg/mL (≈ 151 µM)
[18]
  Inhibitory activity: inactive
Enterococcus sp.
  MIC: 4 µg/mL (≈ 4.7 µM)
Pseudomonas aeruginosa [38]
  MIC: 128 µg/mL (≈ 151 µM)
Escherichia coli [39]
  MIC: 128 µg/mL (≈ 151 µM)
Serratia marcescens [40]
  MIC: 128 µg/mL (≈ 151 µM)
Staphylococcus aureus [41]
  MIC: 4 µg/mL (≈ 4.7 µM)
Staphylococcus sp. [42]
  MIC: 4 µg/mL (≈ 4.7 µM)
Escherichia coli [43]
  MIC: 128 µg/mL (≈ 151 µM)
Klebsiella pneumoniae
  MIC: 128 µg/mL (≈ 151 µM)
[20]
  Inhibitory activity: inactive
